In publication PMC2735501 (Journal of medicinal chemistry, 2009):

Columns and labels:
[1] = system: cytokine production by OVA stimulated splenocytes; test: Mouse splenocyte cytokine assay; format: cell-based; settings: for inhibiting TH2 cytokine production compared with dexamethasone (in words): IL-5, IL-13, 10 nM (Figure 9)
How it was run: (§1)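 Female Balb-C mice (6–8 weeks) were immunized s.c. weekly for four weeks with 25 µg OVA adsorbed to 1 mg alum in 200 µl PBS. Splenocytes were strained and resuspended at 1.3×10^6 cells/mL in RPMI-1640, then given test material in DMSO plus OVA. Replicate control wells held DMSO or DMSO+OVA. Supernatant cytokines were read by sandwich ELISA at 450 nm against standards in each replicate assay. Viability was checked by trypan blue count.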

IL-5 production = IL-5 production by OVA stimulated mouse splenocytes; format: cell-based; settings: pure compounds or fractions
How it was run: as §1

| Structure (SMILES) | inhibiting TH2 cytokine production compared with dexamethasone (in words) [1] | suppression of IL-5 production (in words) (IL-5 production) | suppression of cytokine production by OVA stimulated splenocytes (in words) [1] |
| --- | --- | --- | --- |
| CCCCCC[C@H]1C(=O)O[C@H](C)[C@H](NC(=O)c2cccc(NC=O)c2O)C(=O)O[C@@H](C)[C@@H]1OC(=O)c1ccccc1 [compound 7] | as effective as dexamethasone | – | – |
| C[C@@H]1OC(=O)[C@@H](NC(=O)c2cccc(NC=O)c2O)[C@@H](C)OC(=O)[C@H](Cc2ccccc2)[C@H]1O [compound 10] | – | low micromolar | low micromolar |
| CC(C)C(=O)O[C@H]1[C@H](C)OC(=O)[C@@H](NC(=O)c2cccc(NC=O)c2O)[C@@H](C)OC(=O)[C@@H]1Cc1ccccc1 [compound 2] | as effective as dexamethasone | – | – |
